Reference: ChEMBL document CHEMBL4270537, “Design and biological evaluation of novel triaryl pyrazoline derivatives with dioxane moiety for selective BRAFV600E inhibition” (Eur J Med Chem, 2018)
Calls of active or inactive are those of the source. The calls are words filed in the database; no cut-off is given here.

What was measured:
A-375 [1] = experiment: Induction of apoptosis in human A375 cells assessed as early apoptotic cells at 2 uM after 72 hrs by Annexin V-FITC/PI staining based flow cytometry (reference value: 5.42%); format: functional
How it was run: (§1)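 Apoptosis time course. A375 cells in 24-well plates (about 10⁵/well) at 2 µM for 0, 24, 48 and 72 h. Harvested by trypsin, washed in PBS, stained 15 min at room temperature in the dark with Annexin V-FITC/PI, analysed by flow cytometry.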

[2] = Cytotoxicity against human LO2 cells assessed as decrease in cell viability after 48 hrs by MTT assay; format: cell-based, L02
How it was run: (§2)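 MTT reduction assay. Cell lines grown to log phase in DMEM with 10% FBS (A375 in DMEM with sodium pyruvate added), seeded at 10⁴ cells/well in 96-well plates. Three replicate wells per concentration, each assay run three times, GI50 averaged.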

A-375 [3] = experiment: Cell cycle arrest in human A375 cells assessed as accumulation at G1 phase at 5 uM after 24 hrs by propidium iodide staining based flow cytometry (reference value: 73.6%); format: functional
A-375 [4] = experiment: Cell cycle arrest in human A375 cells assessed as accumulation at S phase at 10 uM after 24 hrs by propidium iodide staining based flow cytometry (reference value: 21.3%); format: functional
A-375 [5] = experiment: Cell cycle arrest in human A375 cells assessed as accumulation at G1 phase at 2.5 uM after 24 hrs by propidium iodide staining based flow cytometry (reference value: 73.6%); format: functional
A-375 [6] = experiment: Induction of apoptosis in human A375 cells assessed as early apoptotic cells at 2.5 uM after 24 hrs by Annexin V-FITC/PI staining based flow cytometry (reference value: 5.45%); format: functional
A-375 [7] = experiment: Induction of apoptosis in human A375 cells assessed as late apoptotic cells at 2 uM after 24 hrs by Annexin V-FITC/PI staining based flow cytometry (reference value: 3.61%); format: functional; how it was run: as §1
A-375 [8] = experiment: Induction of apoptosis in human A375 cells assessed as late apoptotic cells at 20 uM after 24 hrs by Annexin V-FITC/PI staining based flow cytometry (reference value: 4.26%); format: functional
[9] = molecular target: Serine/threonine-protein kinase B-raf (Homo sapiens, UniProt P15056); experiment: Inhibition of wild type BRAF in human WM1361 cells assessed as decrease in ERK1/2 phosphorylation up to 5 uM after 30 mins by Western blot analysis; format: cell-based
A-375 [10] = experiment: Induction of apoptosis in human A375 cells assessed as necrotic cells at 2.5 uM after 24 hrs by Annexin V-FITC/PI staining based flow cytometry (reference value: 1.61%); format: functional
[11] = Effect on total ERK1/2 protein level in human WM1361 cells after 30 mins by Western blot analysis; format: ADME, cell-based; settings: 0.5 h
How it was run: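 Western blot. Cells rinsed in cold PBS, lysed 30 min on ice in RIPA with protease inhibitors (1:100), cleared at 12,000 g, 4 °C. Protein measured by BCA, resolved by SDS-PAGE, transferred to PVDF, blocked in skim milk. Primary antibodies 1:500 overnight at 4 °C; secondary 1:5000 for 1 h at room temperature.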

HCT-116 = experiment: Antiproliferative activity against human HCT116 cells after 48 hrs by MTT assay; format: functional; settings: HCT-116, 48 h; how it was run: as §2
HT-29 = experiment: Antiproliferative activity against human HT-29 cells after 48 hrs by MTT assay; format: functional; settings: HT-29, 48 h; how it was run: as §2
A-375 [12] = experiment: Cell cycle arrest in human A375 cells assessed as accumulation at G2/M phase at 5 uM after 24 hrs by propidium iodide staining based flow cytometry (reference value: 5.1%); format: functional
A-375 [13] = experiment: Cell cycle arrest in human A375 cells assessed as accumulation at G2/M phase at 20 uM after 24 hrs by propidium iodide staining based flow cytometry (reference value: 5.1%); format: functional
A-375 [14] = experiment: Cell cycle arrest in human A375 cells assessed as accumulation at S phase at 2 uM after 24 hrs by propidium iodide staining based flow cytometry (reference value: 21.3%); format: functional
[15] = molecular target: Serine/threonine-protein kinase B-raf (Mus musculus, UniProt P28028, V600E); experiment: Inhibition of mouse full length GST-tagged BRAF V600E mutant using recombinant human full length N-terminal His-tagged MEK1 as substrate preincubated for 1 hr followed by substrate addition measured after 25 mins
A-375 [16] = experiment: Induction of apoptosis in human A375 cells assessed as late apoptotic cells at 10 uM after 24 hrs by Annexin V-FITC/PI staining based flow cytometry (reference value: 4.26%); format: functional
A-375 [17] = experiment: Induction of apoptosis in human A375 cells assessed as viable cells at 5 uM after 24 hrs by Annexin V-FITC/PI staining based flow cytometry (reference value: 88.7%); format: functional; settings: A-375, 24 h, read-out: Activity
A-375 [18] = experiment: Induction of apoptosis in human A375 cells assessed as viable cells at 2 uM after 72 hrs by Annexin V-FITC/PI staining based flow cytometry (reference value: 89.4%); format: functional; settings: A-375, 72 h, read-out: Activity
[19] = system: Serine/threonine-protein kinase B-raf (Homo sapiens), P15056 [V600E]; experiment: Inhibition of BRAF V600E mutant in human A375 cells assessed as decrease in ERK1/2 phosphorylation after 30 mins by Western blot analysis; format: cell-based
How it was run: (§3)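 A375 cells treated with compound at 0, 0.05, 0.1 and 0.5 µM, then PBS-rinsed and lysed in RIPA with protease inhibitors on ice for 30 min. Lysate was cleared at 12,000 g, 4 °C, and protein assayed by BCA. Samples run on SDS-PAGE and transferred to PVDF. Membranes were milk-blocked, probed with primary antibody (1:500) overnight at 4 °C, then secondary antibody (1:5000) for 1 h at room temperature.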

A-375 [20] = experiment: Induction of apoptosis in human A375 cells assessed as viable cells at 10 uM after 24 hrs by Annexin V-FITC/PI staining based flow cytometry (reference value: 88.7%); format: functional; settings: A-375, 24 h, read-out: Activity
[21] = system: Serine/threonine-protein kinase B-raf (Homo sapiens), P15056 [V600E]; experiment: Inhibition of BRAF V600E mutant in human A375 cells assessed as decrease in MEK1/2 phosphorylation after 30 mins by Western blot analysis; format: cell-based; how it was run: as §3
A-375 [22] = experiment: Induction of apoptosis in human A375 cells assessed as early apoptotic cells at 10 uM after 24 hrs by Annexin V-FITC/PI staining based flow cytometry (reference value: 5.45%); format: functional
Mus musculus = experiment: Toxicity in nude mouse xenografted with human A375 cells assessed as body weight loss at 5 to 10 mg/kg, ip administered every second day for 14 days and measured every 2 days; format: organism-based; settings: in vivo
How it was run: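 Nude mice bearing subcutaneous right-flank A375 xenografts (3×10⁶ cells in cold PBS) were randomized into groups of 5 at about 100 mm³. Compounds were suspended in olive oil and given intraperitoneally every second day for 14 days. Body weight was recorded every two days.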

A-375 [23] = experiment: Induction of apoptosis in human A375 cells assessed as necrotic cells at 20 uM after 24 hrs by Annexin V-FITC/PI staining based flow cytometry (reference value: 1.61%); format: functional
A-375 [24] = experiment: Induction of apoptosis in human A375 cells assessed as necrotic cells at 10 uM after 24 hrs by Annexin V-FITC/PI staining based flow cytometry (reference value: 1.61%); format: functional
A-375 [25] = experiment: Induction of apoptosis in human A375 cells assessed as late apoptotic cells at 2.5 uM after 24 hrs by Annexin V-FITC/PI staining based flow cytometry (reference value: 4.26%); format: functional

Chain of Serine/threonine-protein kinase B-raf (Homo sapiens), P15056 [V600E] (P15056 whole entry V600E): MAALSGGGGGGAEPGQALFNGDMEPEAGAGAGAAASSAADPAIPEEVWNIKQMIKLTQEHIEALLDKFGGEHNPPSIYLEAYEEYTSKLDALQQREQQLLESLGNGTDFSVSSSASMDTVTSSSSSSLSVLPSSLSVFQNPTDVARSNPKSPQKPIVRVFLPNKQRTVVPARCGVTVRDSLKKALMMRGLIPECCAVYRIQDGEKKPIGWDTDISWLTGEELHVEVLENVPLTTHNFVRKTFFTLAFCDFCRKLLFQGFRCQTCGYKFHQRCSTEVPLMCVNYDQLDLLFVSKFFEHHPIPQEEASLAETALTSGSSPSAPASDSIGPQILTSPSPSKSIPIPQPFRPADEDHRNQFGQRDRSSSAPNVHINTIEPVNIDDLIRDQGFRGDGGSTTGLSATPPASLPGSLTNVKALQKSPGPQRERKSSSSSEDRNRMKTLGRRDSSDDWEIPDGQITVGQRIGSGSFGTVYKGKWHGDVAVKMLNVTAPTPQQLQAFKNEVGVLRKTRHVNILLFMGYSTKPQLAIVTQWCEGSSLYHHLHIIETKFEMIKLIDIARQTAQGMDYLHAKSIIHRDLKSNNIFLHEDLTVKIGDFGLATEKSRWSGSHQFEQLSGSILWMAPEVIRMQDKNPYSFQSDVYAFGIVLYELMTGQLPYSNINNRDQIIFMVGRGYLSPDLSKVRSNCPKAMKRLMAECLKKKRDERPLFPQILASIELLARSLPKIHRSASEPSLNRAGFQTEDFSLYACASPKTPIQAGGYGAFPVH
Chain of Serine/threonine-protein kinase B-raf (Homo sapiens, UniProt P15056) (P15056 whole entry): as the sequence (P15056 whole entry V600E) above, with E600V counted along it
Chain of Serine/threonine-protein kinase B-raf (Mus musculus, UniProt P28028, V600E) (P28028 whole entry, looked up, stated change not applied): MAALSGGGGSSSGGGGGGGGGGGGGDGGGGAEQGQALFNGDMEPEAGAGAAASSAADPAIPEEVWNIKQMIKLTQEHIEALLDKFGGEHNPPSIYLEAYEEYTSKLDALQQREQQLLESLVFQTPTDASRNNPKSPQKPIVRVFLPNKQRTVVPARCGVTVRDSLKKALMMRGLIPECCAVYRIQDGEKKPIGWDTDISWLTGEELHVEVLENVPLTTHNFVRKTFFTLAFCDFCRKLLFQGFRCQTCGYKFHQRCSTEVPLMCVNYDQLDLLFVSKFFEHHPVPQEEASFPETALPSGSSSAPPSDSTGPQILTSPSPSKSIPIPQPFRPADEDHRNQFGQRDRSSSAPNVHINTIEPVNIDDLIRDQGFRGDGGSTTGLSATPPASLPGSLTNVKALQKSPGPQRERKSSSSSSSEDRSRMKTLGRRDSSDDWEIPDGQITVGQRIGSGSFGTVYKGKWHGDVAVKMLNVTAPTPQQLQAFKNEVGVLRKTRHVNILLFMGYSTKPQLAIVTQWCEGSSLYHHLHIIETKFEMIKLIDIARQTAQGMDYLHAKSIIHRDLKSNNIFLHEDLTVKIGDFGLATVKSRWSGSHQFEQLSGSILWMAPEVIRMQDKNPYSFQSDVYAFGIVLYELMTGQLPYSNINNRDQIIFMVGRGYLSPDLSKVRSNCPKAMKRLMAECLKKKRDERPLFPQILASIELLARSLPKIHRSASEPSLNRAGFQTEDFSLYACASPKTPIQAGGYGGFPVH

Question: With COc1cccc(C2=NN(C(=S)Nc3ccccc3)C(c3ccc4c(c3)OCCO4)C2)c1 (stereo not drawn) as the molecule, how does the Activity (A-375 [1]) read?
Answer: 20.2%

Question: And the GI50 at 48 h [2]?
Answer: > 200000 nM

Question: What about the Activity (A-375 [3]) of the same molecule?
Answer: 61.3%

Question: What about the Activity (A-375 [4]) of the same molecule?
Answer: 13.8%

Question: And the Activity (A-375 [5])?
Answer: 72.3%

Question: What about the Activity (A-375 [6]) of the same molecule?
Answer: 16.7%

Question: And the Activity (A-375 [7])?
Answer: 6.76%

Question: What about the Activity (A-375 [8]) of the same molecule?
Answer: 11%

Question: What about the inhibition [9] of the same molecule?
Answer: inactive

Question: What about the Activity (A-375 [10]) of the same molecule?
Answer: 3.46%

Question: What about the Activity [11] of the same molecule?
Answer: Non-Toxic

Question: What about the GI50 (HCT-116) of the same molecule?
Answer: > 200000 nM

Question: What about the GI50 (HT-29) of the same molecule?
Answer: 2920 nM

Question: What about the Activity (A-375 [12]) of the same molecule?
Answer: 10.3%

Question: And the Activity (A-375 [13])?
Answer: 30.2%

Question: What about the Activity (A-375 [14]) of the same molecule?
Answer: 17.3%

Question: What about the IC50 [15] of the same molecule?
Answer: 60 nM

Question: What about the Activity (A-375 [16]) of the same molecule?
Answer: 10.8%

Question: And the viability at 5 µM (A-375 [17])?
Answer: 65%

Question: What about the viability at 2 µM (A-375 [18]) of the same molecule?
Answer: 71.1%

Question: And the inhibition [19]?
Answer: Dose-dependent effect

Question: What about the viability at 10 µM (A-375 [20]) of the same molecule?
Answer: 41.5%

Question: What about the inhibition [21] of the same molecule?
Answer: Dose-dependent effect

Question: And the Activity (A-375 [22])?
Answer: 45%

Question: What about the Activity (Mus musculus) of the same molecule?
Answer: Non-Toxic

Question: And the Activity (A-375 [23])?
Answer: 3.25%

Question: And the Activity (A-375 [24])?
Answer: 2.6%

Question: And the Activity (A-375 [25])?
Answer: 5.43%
